How the values were obtained:
[1] = system: MCF7; test: Antiproliferative activity against human MCF7 cells assessed as reduction in cell growth incubated for 72 hrs by MTT assay; format: functional, cell-based; settings: MCF7, 72 h
In short: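 MTT assay on MCF-7, A2780, HT29 and normal MRC5 fibroblast lines (ATCC) grown in DMEM with 10% FBS. Cells exposed to compounds for 72 h, then reduced MTT read at 570 nm.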

[2] = target: T1, Mitogen-activated protein kinase kinase kinase 5 (Homo sapiens) (UniProt Q99683); test: Inhibition of recombinant human N-terminal GST-tagged ASK1 (649 to 946 residues) expressed in baculovirus infected Sf9 insect cells assessed as enzyme activity incubated for 15 mins by [gamma-33]ATP based scintillation counting method relative to control; parameters: scale not given: the % may be the effect or the level left
T1 sequence (whole entry): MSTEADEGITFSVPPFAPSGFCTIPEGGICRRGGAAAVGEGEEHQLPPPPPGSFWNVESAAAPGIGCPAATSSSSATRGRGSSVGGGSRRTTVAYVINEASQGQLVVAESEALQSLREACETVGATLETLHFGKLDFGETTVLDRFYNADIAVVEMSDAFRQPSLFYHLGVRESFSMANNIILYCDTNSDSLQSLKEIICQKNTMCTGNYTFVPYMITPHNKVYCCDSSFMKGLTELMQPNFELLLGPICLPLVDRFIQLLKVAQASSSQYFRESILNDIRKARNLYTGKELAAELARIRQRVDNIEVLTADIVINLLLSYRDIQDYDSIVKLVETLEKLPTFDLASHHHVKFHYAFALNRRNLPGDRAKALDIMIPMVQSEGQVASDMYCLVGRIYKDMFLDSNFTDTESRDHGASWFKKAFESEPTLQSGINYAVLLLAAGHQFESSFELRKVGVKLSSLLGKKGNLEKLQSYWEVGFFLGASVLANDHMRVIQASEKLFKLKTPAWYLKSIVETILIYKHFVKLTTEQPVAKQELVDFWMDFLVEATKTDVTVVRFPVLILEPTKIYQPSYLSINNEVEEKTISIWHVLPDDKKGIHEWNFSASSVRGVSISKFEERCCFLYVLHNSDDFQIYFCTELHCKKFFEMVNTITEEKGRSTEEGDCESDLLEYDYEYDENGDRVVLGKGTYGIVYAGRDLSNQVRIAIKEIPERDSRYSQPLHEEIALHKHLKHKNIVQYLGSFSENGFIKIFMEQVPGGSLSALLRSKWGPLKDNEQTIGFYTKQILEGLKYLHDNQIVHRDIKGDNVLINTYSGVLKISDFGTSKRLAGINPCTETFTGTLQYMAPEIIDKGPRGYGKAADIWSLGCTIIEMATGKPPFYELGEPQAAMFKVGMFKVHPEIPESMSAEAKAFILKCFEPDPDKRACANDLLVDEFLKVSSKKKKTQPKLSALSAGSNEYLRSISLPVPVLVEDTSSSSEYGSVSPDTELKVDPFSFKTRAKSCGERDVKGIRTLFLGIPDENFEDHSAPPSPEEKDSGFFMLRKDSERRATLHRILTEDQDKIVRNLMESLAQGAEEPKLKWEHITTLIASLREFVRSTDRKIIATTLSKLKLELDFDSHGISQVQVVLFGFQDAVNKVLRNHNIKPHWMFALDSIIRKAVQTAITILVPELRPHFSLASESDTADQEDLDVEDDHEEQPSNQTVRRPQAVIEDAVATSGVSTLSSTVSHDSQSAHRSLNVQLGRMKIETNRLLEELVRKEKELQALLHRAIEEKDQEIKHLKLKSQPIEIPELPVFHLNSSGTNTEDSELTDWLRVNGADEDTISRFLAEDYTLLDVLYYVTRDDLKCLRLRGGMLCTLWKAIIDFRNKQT

[3] = target: T2, Aurora kinase A (Homo sapiens) (UniProt O14965); test: Inhibition of recombinant human N-terminal GST-tagged full length Aurora A expressed in baculovirus infected Sf9 insect cells assessed as enzyme activity incubated for 15 mins by [gamma-33]ATP based scintillation counting method relative to control; parameters: scale not given: the % may be the effect or the level left
T2 sequence (whole entry): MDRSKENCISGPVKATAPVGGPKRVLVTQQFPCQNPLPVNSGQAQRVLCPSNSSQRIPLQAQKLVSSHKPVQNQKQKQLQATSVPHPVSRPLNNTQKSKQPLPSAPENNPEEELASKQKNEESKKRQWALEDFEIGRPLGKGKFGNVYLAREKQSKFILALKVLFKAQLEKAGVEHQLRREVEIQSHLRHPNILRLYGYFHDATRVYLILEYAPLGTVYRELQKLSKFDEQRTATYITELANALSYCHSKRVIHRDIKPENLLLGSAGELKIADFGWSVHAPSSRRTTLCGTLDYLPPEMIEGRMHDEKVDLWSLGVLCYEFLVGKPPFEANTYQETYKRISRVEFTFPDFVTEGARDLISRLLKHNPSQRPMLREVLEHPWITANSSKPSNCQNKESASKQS

[4] = target: Casein kinase I isoform alpha (Homo sapiens) (UniProt P48729); test: Inhibition of CK1alpha1 (unknown origin) assessed as enzyme activity incubated for 15 mins by [gamma-33]ATP based scintillation counting method relative to control; parameters: scale not given: the % may be the effect or the level left
Sequence of Casein kinase I isoform alpha (Homo sapiens) (P48729 2-337 limits assumed): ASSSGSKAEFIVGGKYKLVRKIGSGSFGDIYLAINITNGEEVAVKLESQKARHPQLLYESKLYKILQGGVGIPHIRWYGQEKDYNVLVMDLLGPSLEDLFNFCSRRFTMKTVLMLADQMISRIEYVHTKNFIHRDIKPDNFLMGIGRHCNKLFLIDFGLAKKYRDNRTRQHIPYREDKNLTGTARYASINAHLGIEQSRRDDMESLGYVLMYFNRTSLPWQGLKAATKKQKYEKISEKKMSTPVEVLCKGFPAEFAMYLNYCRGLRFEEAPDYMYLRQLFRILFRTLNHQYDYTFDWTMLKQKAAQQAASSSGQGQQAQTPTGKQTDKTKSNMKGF

[5] = target: T3, Dual specificity tyrosine-phosphorylation-regulated kinase 3 (Homo sapiens) (UniProt O43781); test: Inhibition of DYRK3 (unknown origin) assessed as enzyme activity incubated for 15 mins by [gamma-33]ATP based scintillation counting method relative to control; parameters: scale not given: the % may be the effect or the level left
T3 sequence (whole entry): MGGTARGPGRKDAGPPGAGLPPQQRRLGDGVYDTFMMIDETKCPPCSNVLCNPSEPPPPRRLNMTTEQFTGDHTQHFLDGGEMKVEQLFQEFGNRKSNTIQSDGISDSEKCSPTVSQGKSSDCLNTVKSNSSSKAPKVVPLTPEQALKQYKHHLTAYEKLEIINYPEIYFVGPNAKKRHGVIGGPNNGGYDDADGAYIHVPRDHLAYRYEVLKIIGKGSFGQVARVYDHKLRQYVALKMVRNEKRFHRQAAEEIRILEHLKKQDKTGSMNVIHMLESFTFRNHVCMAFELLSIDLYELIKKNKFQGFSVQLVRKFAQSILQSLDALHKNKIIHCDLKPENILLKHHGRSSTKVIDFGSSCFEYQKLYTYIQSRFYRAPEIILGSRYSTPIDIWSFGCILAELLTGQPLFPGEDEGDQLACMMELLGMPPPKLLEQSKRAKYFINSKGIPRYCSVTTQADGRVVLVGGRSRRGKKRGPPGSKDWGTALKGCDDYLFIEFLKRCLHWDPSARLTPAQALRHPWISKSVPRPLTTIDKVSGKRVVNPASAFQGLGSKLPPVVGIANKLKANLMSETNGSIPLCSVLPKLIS

[6] = target: Epidermal growth factor receptor (Homo sapiens) (UniProt P00533); test: Inhibition of EGFR (unknown origin) assessed as enzyme activity incubated for 15 mins by [gamma-33]ATP based scintillation counting method relative to control; parameters: scale not given: the % may be the effect or the level left
Sequence of Epidermal growth factor receptor (Homo sapiens) (P00533 whole entry): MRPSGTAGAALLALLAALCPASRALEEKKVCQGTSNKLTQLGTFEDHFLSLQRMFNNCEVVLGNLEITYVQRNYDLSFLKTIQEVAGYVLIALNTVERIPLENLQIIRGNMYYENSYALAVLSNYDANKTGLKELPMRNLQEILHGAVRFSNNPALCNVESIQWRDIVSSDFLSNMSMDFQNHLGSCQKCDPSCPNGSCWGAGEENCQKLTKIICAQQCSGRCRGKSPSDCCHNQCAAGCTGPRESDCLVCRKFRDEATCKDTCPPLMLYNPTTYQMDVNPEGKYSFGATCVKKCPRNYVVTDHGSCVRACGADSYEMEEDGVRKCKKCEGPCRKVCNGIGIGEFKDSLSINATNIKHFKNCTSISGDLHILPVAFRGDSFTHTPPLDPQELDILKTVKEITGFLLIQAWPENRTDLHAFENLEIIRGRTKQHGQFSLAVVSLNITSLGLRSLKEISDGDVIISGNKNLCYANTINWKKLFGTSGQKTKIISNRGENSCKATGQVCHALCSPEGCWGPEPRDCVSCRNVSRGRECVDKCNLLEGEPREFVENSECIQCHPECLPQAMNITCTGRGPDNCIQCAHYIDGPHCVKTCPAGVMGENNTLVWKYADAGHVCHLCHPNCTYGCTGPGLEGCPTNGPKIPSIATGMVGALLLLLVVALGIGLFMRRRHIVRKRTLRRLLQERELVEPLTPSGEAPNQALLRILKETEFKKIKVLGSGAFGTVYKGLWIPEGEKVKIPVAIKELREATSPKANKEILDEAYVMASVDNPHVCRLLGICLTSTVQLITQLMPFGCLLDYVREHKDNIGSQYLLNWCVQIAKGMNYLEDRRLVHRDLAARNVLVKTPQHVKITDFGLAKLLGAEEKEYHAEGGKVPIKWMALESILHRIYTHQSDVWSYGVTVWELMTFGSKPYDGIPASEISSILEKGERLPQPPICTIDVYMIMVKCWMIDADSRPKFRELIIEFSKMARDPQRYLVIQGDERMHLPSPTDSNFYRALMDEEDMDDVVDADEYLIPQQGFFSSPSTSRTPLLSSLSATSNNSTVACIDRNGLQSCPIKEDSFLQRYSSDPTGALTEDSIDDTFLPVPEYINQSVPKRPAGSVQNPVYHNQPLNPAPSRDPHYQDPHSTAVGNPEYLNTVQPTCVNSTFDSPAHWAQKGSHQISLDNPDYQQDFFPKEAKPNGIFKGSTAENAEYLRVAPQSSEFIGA

[7] = target: Ribosomal protein S6 kinase alpha-5 (Homo sapiens) (UniProt O75582); test: Inhibition of recombinant human N-terminal GST-tagged full length MSK1 expressed in baculovirus infected Sf9 insect cells assessed as enzyme activity incubated for 15 mins by [gamma-33]ATP based scintillation counting method relative to control; parameters: scale not given: the % may be the effect or the level left
Sequence of Ribosomal protein S6 kinase alpha-5 (Homo sapiens) (O75582 whole entry, looked up): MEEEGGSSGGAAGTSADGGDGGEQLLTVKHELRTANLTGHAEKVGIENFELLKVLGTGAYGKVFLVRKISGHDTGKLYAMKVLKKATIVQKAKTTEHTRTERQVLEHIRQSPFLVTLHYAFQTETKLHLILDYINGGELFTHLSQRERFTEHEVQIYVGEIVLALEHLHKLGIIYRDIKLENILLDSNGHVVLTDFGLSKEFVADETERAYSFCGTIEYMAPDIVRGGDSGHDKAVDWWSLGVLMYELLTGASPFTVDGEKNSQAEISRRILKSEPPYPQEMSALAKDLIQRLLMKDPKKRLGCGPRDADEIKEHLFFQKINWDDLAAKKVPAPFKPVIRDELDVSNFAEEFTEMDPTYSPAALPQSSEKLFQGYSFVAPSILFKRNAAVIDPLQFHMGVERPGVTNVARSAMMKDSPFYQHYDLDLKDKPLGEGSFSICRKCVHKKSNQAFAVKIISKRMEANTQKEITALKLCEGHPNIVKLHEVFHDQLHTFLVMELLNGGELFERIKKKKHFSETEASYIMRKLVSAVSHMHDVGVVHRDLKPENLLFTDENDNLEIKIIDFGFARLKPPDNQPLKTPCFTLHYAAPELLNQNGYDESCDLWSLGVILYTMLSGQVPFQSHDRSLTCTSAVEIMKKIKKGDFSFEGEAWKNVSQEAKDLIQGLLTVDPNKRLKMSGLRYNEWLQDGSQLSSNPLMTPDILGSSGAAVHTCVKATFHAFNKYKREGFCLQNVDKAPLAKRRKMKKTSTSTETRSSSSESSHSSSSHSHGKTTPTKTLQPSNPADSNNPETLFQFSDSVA

Row | IC50 [1] [nM] | Activity [2] [%] | Activity [3] [%] | Activity [4] [%] | Activity [5] [%] | Activity [6] [%] | Activity [7] [%] | SMILES
1 | 100 | 26 | 1 | 6 | -25 | 40 | 29 | CC(C)C/C=N/c1c(C#N)c2n(c1C(=O)Nc1ccc(Br)cc1)CCC2
2 | 160 | -3 | -11 | -16 | 38 | 10 | -23 | CCC1SCC(=O)N1c1c(C#N)c2n(c1C(=O)Nc1ccccc1)CCC2 (configuration not stated)
3 | 570 | -14 | -8 | -23 | 33 | -10 | -22 | CC/C=N/c1c(C#N)c2n(c1C(=O)Nc1ccccc1)CCC2
4 | – | 5 | -38 | 0 | -10 | 13 | 49 | Cc1ccc(NC(=O)c2ccc(CN3CCN(C)CC3)cc2)cc1Nc1nccc(-c2cccnc2)n1
